# Assay results pooled from the literature.
# Lines come from different studies, so protocols differ.
# TYK2 JH1: Non-receptor tyrosine-protein kinase TYK2, JH1 (TYK2, Homo sapiens, UniProt P29597)
# TYK2 JH2: Non-receptor tyrosine-protein kinase TYK2, JH2 (TYK2, Homo sapiens, UniProt P29597)
# TYK2: Non-receptor tyrosine-protein kinase TYK2 (TYK2, Homo sapiens, UniProt P29597)
Compound,target,assay,conditions,remaining binding [%]
F[C@@H]1CCN(c2nccc(-c3cnn4ncccc34)n2)C1,TYK2 JH1,"cell-free assay, competition with immobilised ligand",1 µM,100
CCN1CCN(Cc2ccc(C(=O)Nc3ccc(C)c(Oc4ccc5c(c4)CC(=O)N5)c3)cc2C(F)(F)F)CC1,TYK2 JH2,"binding, competition with immobilised ligand",1 µM,100
CN1CCN(c2ccc(Nc3nccc(-c4cccc([N+](=O)[O-])c4)n3)cc2C(F)(F)F)CC1,TYK2,binding,10 µM,0
O=C(Nc1c[nH]nc1C(=O)NC1CCNCC1)c1cc(F)cc(F)c1,TYK2 JH2,"binding, competition with immobilised ligand",1 µM,100
COc1ncc2cc3ccccc3nc2c1C#N,TYK2 JH1,"cell-free assay, competition with immobilised ligand",5 µM,69
CC1CCCN1c1nccc(-c2cnn3ncccc23)n1 (stereo not shown),TYK2 JH1,"cell-free assay, competition with immobilised ligand",1 µM,100
CC(=O)Nc1c(C(C)=O)c(=O)n(C)c2nc(-c3ccc(Cl)cc3Cl)c(-c3ccc(Cl)cc3)cc12,TYK2 JH2,"cell-free assay, competition with immobilised ligand",1 µM,100
CN(C)c1nccc(-c2cnc3ncccn23)n1,TYK2 JH1,"cell-free assay, competition with immobilised ligand",1 µM,83
COc1cc(-c2cn(C3CCc4c(F)cccc4N(CC(F)(F)F)C3=O)nn2)ccc1-n1cnc(C)c1 (stereo not shown),TYK2 JH2,"cell-free assay, competition with immobilised ligand",1 µM,100
CC(C)(C)c1ccc(-c2nc(CBr)nn2-c2cccc(O)c2)cc1,TYK2,"cell-free assay, competition with immobilised ligand",10 µM,62
CC(=O)N1CCC(c2ccc(C(=O)NC3=NCCN3)cc2C(F)(F)F)CC1,TYK2 JH2,"cell-free assay, competition with immobilised ligand",1 µM,100
O=C(c1ccc(Nc2ncc(Cl)c(-c3cc4ccccc4s3)n2)cc1)N1CCC(N2CCCC2)CC1,TYK2 JH1,"binding, competition with immobilised ligand",1 µM,7.1
COc1cnc(Nc2cccc(S(N)(=O)=O)c2)nc1N1CCN(c2ccccc2)C(=O)C1,TYK2 JH1,"binding, competition with immobilised ligand",1 µM,39
N[C@@H]1CCN(c2nccc(-c3cnn4ncccc34)n2)C1,TYK2,binding,1 µM,100
CC(=O)c1c(NS(C)(=O)=O)c2cc(-c3ccc(Cl)cc3)c(-c3ccc(Cl)cc3Cl)nc2n(C)c1=O,TYK2 JH2,"cell-free assay, competition with immobilised ligand",1 µM,89
Cc1cnc(Nc2ccc(C(=O)N3CCC(N4CCCC4)CC3)cc2)nc1-c1cc2ccccc2s1,TYK2 JH1,"binding, competition with immobilised ligand",1 µM,6.7
Nc1ncc2c(n1)-c1c([nH]c3ccc(C#CC4CC4)cc13)CCCC2,TYK2 JH1,"binding, competition with immobilised ligand",1 µM,86
Cc1c(C(=O)O)cc(-c2ccc(C3CCNCC3)cc2)c2ccc(-c3ccc(C(F)(F)F)cc3)cc12,TYK2 JH1,"binding, competition with immobilised ligand",1 µM,100
C[C@H]1CCN(c2nccc(-c3cnn4ncccc34)n2)C1,TYK2,binding,1 µM,51
O=C(c1ccc(Nc2ncc(Cl)c(-c3ccc(Cl)s3)n2)cc1)N1CCC(N2CCCC2)CC1,TYK2 JH2,"binding, competition with immobilised ligand",1 µM,0.2
CCC(=O)N[C@@H]1CC[C@H](C(=O)N(C)c2ccc(-c3nc4ccccc4o3)cc2)C1,TYK2 JH2,"cell-free assay, competition with immobilised ligand",1 µM,100
Cc1cnn2ncc(-c3ccnc(N(C)C)n3)c2c1,TYK2 JH1,"cell-free assay, competition with immobilised ligand",1 µM,64
